Screening data as filed in PubChem BioAssay.
A selection: hits, their analogues and other compounds. The true share with any hit is near 0.7%.
Vif inh – blocks HIV Vif function. actives 0.35% (n = 340,000). HEK293T cells, Vif self-association by quenched fluorescence, imaging, 24 h. inhibition, % at 7.49 µM. AID 602346; in the data active = inhibition above about 50%, passing the limit was not always enough
XiGFP reactiv – reactivates the inactive X chromosome in mouse fibroblasts; XiGFP mouse fibroblasts, % GFP-positive cells imaging, 3 d; cells co-treated with 5-aza-dC sensitizer; scaled so ellipticine positive control = 100%; activation, % at 7.58 µM; actives 0.055% (n = 360,000);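 active = mean normalized replicate activation at least 10% and every replicate at or above 10%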
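assay system = SV40-immortalized XiGFP fibroblast cells, line 68-5-11 | buffer or medium = DMEM plus 5-aza-dC sensitizer | doses = single-point pinned compound dosing | times = 3-day compound exposure, then 15 min fixation at room temperature | benchmarks = positive control ellipticine, 6 µM final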
NPR1 activator – GC-A (human) enzyme activation; activation, % at 10 µM; actives 0.14% (n = 370,000); P16066; HEK293 GC-A cells, cGMP TR-FRET, EC30 ANP; 0% at EC30 ANP, 100% saturating ANP; in the data active = activation above about 40%
GC-B act – GC-B (human) receptor activation; P20594; HEK293-GC-B cells, CNP EC30, cGMP TR-FRET; 0% at EC30 CNP, 100% saturating CNP; activation, % at 10 µM; actives 0.11% (n = 370,000); AID 1920062;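 active = activation at 10 µM reaching about 35% in either raw or pattern-adjusted values, limit read from the data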
Glyco luc inh – N-linked glycosylation inhibition. D54 ERlucT glycosylation luciferase reporter, 24 h; percent of 100 nM tunicamycin response. reporter increase, % at 12.5 µM. actives 0.23% (n = 360,000);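 active = mean luciferase reporter signal, scaled so untreated is 0 and the glycosylation-blocking control 100, at or above a set limit in every replicate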;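 note: luciferase carries N-glycosylation sites so blocking glycosylation raises the light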
CaV13 FRET inh – Primary screen for inhibitors of IQ motif and Ca2+-dependent inactivation inhibitor domain binding in CACNA1D, Förster resonance energy transfer in living cells, …. HEK cells, CFP/YFP FRET ICDI-IQ, plate reader, 10 min; percent FRET-ratio fall versus neutral wells. inhibition, % at 12.3 µM. actives 0.098% (n = 340,000). AID 743397;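 active = mean replicate inhibition of at least 30% and at least 1% of replicates passing that level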
Hits are given with their value; 0 = inactive; ? = inconclusive; - = no result shown; + = active, no number.

SMILES	Vif inh	XiGFP reactiv	NPR1 activator	GC-B act	Glyco luc inh	CaV13 FRET inh
Cc1sc(NC(=S)NC(=O)CCc2ccccc2)c(C(N)=O)c1C	125	0	0	0	0	0
N#C/C(=C/c1ccc(N2CCCCC2)o1)C(=O)Nc1ccc2ccccc2c1	0	109	0	0	0	0
Cc1ccc(S(=O)(=O)Nc2ccc3c(c2)C(=O)N([C@@H](C)CO)C[C@H](C)[C@H](CN(C)Cc2ccc(C(=O)O)cc2)OCCCC[C@@H](C)O3)cc1	-	0	-	-	-	-
CCCC1=C(C(=O)OCC)C(/C=C/c2ccccc2)n2ncnc2N1 (stereo not drawn)	0	-	44.8	0	0	0
CC(C)NC(=O)N(C)C[C@H]1OCCCC[C@@H](C)Oc2ccc(NS(=O)(=O)c3ccc(F)cc3)cc2C(=O)N([C@H](C)CO)C[C@H]1C	-	0	-	-	-	-
C=CCCCOc1ccc(C(=O)O)cc1	58	-	0	0	0	0
Cc1c(C(=O)C(C)C)n(C)c2ccccc12	59.1	-	0	0	0	-
COc1ccc2nc(Nc3ccc4c(c3)OCO4)sc2c1	52.5	-	0	0	0	-
CO[C@H]1CN(C)C(=O)c2cc(NC(=O)C3CC3)ccc2OC[C@H](C)N(C(=O)c2ccccc2F)C[C@@H]1C	-	0	-	-	-	-
Cc1ccc(-c2nn3c(C)nnc3c3ccccc23)cc1S(=O)(=O)NCCO	0	0	0	0	0	0
CSc1nc2ccccc2cc1/C=C(\C#N)c1cccc(Cl)c1	63	-	0	0	0	0
CNC[C@@H]1OCCCC[C@@H](C)Oc2ccc(N(C)C)cc2C(=O)N([C@H](C)CO)C[C@@H]1C	-	0	-	-	-	-
COc1ccc(S(=O)(=O)N2c3cc(Cl)ccc3Oc3nc4ccccc4nc32)cc1	58	-	0	0	0	-
C[C@@H]1CN([C@@H](C)CO)C(=O)c2cc(NC(=O)c3ccncc3)ccc2O[C@@H](C)CCCCO[C@H]1CN(C)C(=O)c1ccccc1	-	0	-	-	-	-
C[C@@H]1CN([C@H](C)CO)C(=O)c2cccc(NC(=O)Nc3ccc4c(c3)OCO4)c2O[C@H]1CN(C)C(=O)Nc1cccc2ccccc12	-	0	-	-	-	-
COC(=O)c1ccc2nc(-c3ccco3)c(Cc3ccc(C)cc3)n2c1	-	0	44	52	0	0
CCOC(=O)/C(C#N)=C/c1cc2ccccc2nc1Cl	-	-	0	0	0	0
CCN1C(=O)c2cccc3c(S(=O)(=O)N(C)C)ccc1c23	0	0	0	0	0	42
Cc1cc(C)c2c(N)c3ccccc3nc2n1	0	-	0	0	123.0	0
Oc1ccc(CCNc2c3ccccc3nc3ccccc23)cc1O	0	0	0	0	37.4	0
O=C(N=c1ccn(-c2nc3ccccc3nc2NS(=O)(=O)c2ccc(Cl)cc2)cc1)c1cccs1	82.5	0	0	0	0	0
COc1ccc(OC)c(S(=O)(=O)Nc2ccc(-c3ccc4nnc(C)n4n3)cc2)c1	0	0	0	0	0	0
COc1ccc2c3c([nH]c2c1)[C@H](CO)N(C(=O)C1CCOCC1)CC31CN(C)C1	-	0	-	-	-	-
Cc1cccc(OCC(=O)NNc2c3ccccc3nc3ccccc23)c1	0	-	0	0	0	0
CCN(CC)c1ccc2cc(C(N)=O)c(=O)oc2c1	131.6	-	0	0	0	32.9
SMILES	Vif inh	XiGFP reactiv	NPR1 activator	GC-B act	Glyco luc inh	CaV13 FRET inh
CCOC(=O)c1[nH]cnc1N=Nc1c(O)ccc2ccccc12	0	0	0	38	0	0
CO[C@@H]1CN(C)C(=O)c2ccc(NS(C)(=O)=O)cc2OC[C@H](C)N(C(=O)c2ccc3c(c2)OCO3)C[C@H]1C	-	0	-	-	-	-
COc1ccc(C(=O)CC(SCC(NC(C)=O)C(=O)O)c2ccc(Cl)cc2)cc1OC (stereo not drawn)	0	0	0	0	33.2	0
Cc1ccc(-c2nn3c(C)nnc3c3ccccc23)cc1S(=O)(=O)NC(C)(C)CO	?	0	0	0	39.1	0
CCC(=O)Nc1cccc2c1C(=O)N(C)C2=O	0	-	0	0	0	0
CNC[C@@H]1Oc2c(NS(=O)(=O)c3ccc(F)cc3)cccc2C(=O)N([C@@H](C)CO)C[C@H]1C	-	0	-	-	-	-
O=C(N/N=C/c1ccco1)c1cc(-c2ccncc2)nc2ccccc12	-	0	0	0	28	0
CCc1cccc(CC)c1NC(=O)/C(C#N)=C/c1ccccc1C(F)(F)F	0	0	0	0	69	0
CC1C(=O)N(Cc2cn(CCC3OCCCO3)nn2)CCS(=O)(=O)N1Cc1ccc(-c2ccc(Cl)cc2)cc1 (stereo not drawn)	0	0	50	0	0	0
CCOc1ccc(S(=O)(=O)Nc2ccc(C(=O)N(CC)CC(=O)NCc3cccs3)cc2)cc1	0	0	0	0	0	55
CC(C)NC(=O)Nc1ccc2c(c1)CC(=O)N([C@@H](C)CO)C[C@@H](C)[C@H](CN(C)C)O2	-	0	-	-	-	-
O=C(NCc1ccccc1)c1cc(-c2ccco2)on1	0	-	0	0	0	0
S=C(c1ccc(-c2ccc(Br)cc2)o1)N1CCCCC1	0	0	0	0	0	0
CCN(c1ccccc1)S(=O)(=O)c1ccc(C(=O)NC2CCCCC2)cc1	0	0	0	0	0	0
O=C(C[C@@H]1CC[C@H](NC(=O)Nc2ccccc2F)[C@H](CO)O1)NCc1ccc(F)cc1	-	0	-	-	-	-
COc1ccc(-c2nn(-c3ccccc3)cc2C(=O)NC(=S)NNC(=O)c2ccncc2)cc1	59.6	0	0	0	0	0
CCC(=O)Nc1cc(C(=O)OCC(=O)c2ccc(Cl)cc2Cl)ccc1C	0	-	57	0	0	0
COC(=O)c1sc(-c2ccc(Cl)cc2)cc1NC(=O)CSCC(=O)O	51	0	0	0	0	0
O=c1ccc2cc3c4c(c2o1)CCCN4CCC3	0	0	0	0	0	32.1
N#C/C(=C\c1cn(-c2ccccc2)nc1-c1ccccc1)S(=O)(=O)c1ccccc1	0	0	0	0	0	0
COc1ccc2c3c(n(C)c2c1)[C@@H](CO)N(C(=O)c1cnccn1)CC31CN(C(=O)c2ccncc2)C1	-	0	-	-	-	-
S=C(c1ccc(-c2ccc(Br)cc2)o1)N1CCOCC1	0	0	0	36	0	0
O=C(c1ncn(Cc2ccccc2)c1C(=O)N1CCN(c2ccccc2)CC1)N1CCN(c2ccccc2)CC1	0	0	0	0	50	0
Cc1ccc(S(=O)(=O)N[C@@H](CC(C)C)C(=O)N2CCC(C(=O)N[C@@H](Cc3ccccc3)C(=O)O)CC2)cc1	0	-	0	0	0	-
CCn1c(/C=C/N(C(C)=O)c2ccccc2)[n+](CC)c2ccc(Cl)cc21	0	0	0	0	0	0
C=C(C)Cc1c(C)c(C#N)c2nc3ccccc3n2c1NCCCN(C)C	0	0	0	0	38	0
